Measurements taken from ChEMBL document CHEMBL1155459, “On-bead screening of a combinatorial fumaric acid derived peptide library yields antiplasmodial cysteine protease inhibitors with unusual peptide sequences” (J Med Chem, 2009).
Peptide text beside a SMILES is read from it.

Tests used:
[1] = Inhibition of Plasmodium falciparum falcipain-2 after 12 hrs by fluorescence spectroscopy-based on-bead assay; design: concentration or dose not given beside the values; conditions: concentration not given here
In short: (§1)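 Library members on resin (PEGA, theoretical loading 0.40 mmol/g; added as DMSO suspension, 0.64 mM final inhibitor) preincubated with enzyme 12 h, then Cbz-Phe-Arg-AMC 40 μM added; AMC release followed by fluorescence (ex 380/em 460 nm). Kinetics compared with inhibitor-free amino-PEGA resin.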

[2] = target: Rhodesain (Trypanosoma brucei rhodesiense) (UniProt Q95PM0); experiment: Inhibition of Trypanosoma brucei rhodesiense rhodesain after 12 hrs by fluorescence spectroscopy-based on-bead assay; design: concentration or dose not given beside the values; conditions: concentration not given here; in short: as §1
Rhodesain (Trypanosoma brucei rhodesiense), sequence (Q95PM0 1-450): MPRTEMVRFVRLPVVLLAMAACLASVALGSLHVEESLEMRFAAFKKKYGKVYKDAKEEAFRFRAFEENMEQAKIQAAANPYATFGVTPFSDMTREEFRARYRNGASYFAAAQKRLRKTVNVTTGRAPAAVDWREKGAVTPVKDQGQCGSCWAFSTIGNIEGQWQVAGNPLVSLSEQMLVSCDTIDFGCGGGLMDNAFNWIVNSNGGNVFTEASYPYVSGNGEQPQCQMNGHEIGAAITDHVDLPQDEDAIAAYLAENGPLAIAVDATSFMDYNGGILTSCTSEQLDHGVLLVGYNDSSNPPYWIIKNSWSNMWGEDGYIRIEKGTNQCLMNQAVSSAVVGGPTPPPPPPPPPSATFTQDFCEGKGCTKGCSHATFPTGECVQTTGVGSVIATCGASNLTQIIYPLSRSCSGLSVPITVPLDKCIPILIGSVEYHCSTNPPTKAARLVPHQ

Compound	inhibition [1]	inhibition [2]
CC[C@H](C)[C@H](NC(=O)[C@H](CNC(C)=O)NC(=O)/C=C/C(=O)N[C@@H](C)C(=O)NCC(=O)N[C@@H](Cc1ccccc1)C(=O)O)C(=O)N[C@@H](C)C(=O)N[C@H](C(N)=O)C(C)C (HELM PEPTIDE1{[C[C@H](NC(=O)/C=C/C(=O)[*:2])C(=O)NCC(=O)N[C@@H](Cc1ccccc1)C(=O)O].[O=C([C@H](CN[*:3])N[*:1])[*:2]].I.A.V.[am]}|PEPTIDE2{[ac]}$PEPTIDE1,PEPTIDE2,2:R3-1:R2$$$V2.0)	28%	26%
CC[C@H](C)[C@H](NC(=O)[C@H](CCC(N)=O)NC(=O)/C=C/C(=O)N[C@@H](C)C(=O)NCC(=O)N[C@@H](Cc1ccccc1)C(=O)O)C(=O)N[C@@H](C)C(=O)N[C@H](C(N)=O)C(C)C (HELM PEPTIDE1{[C[C@H](NC(=O)/C=C/C(=O)[*:2])C(=O)NCC(=O)N[C@@H](Cc1ccccc1)C(=O)O].Q.I.A.V.[am]}$$$$V2.0)	43%	29%
CC(C)[C@H](NC(=O)[C@H](C)NC(=O)[C@@H](NC(=O)[C@H](CCC(N)=O)NC(=O)/C=C/C(=O)N[C@@H](C)C(=O)NCC(=O)N[C@@H](Cc1ccccc1)C(=O)O)C1CCCCC1)C(N)=O (HELM PEPTIDE1{[C[C@H](NC(=O)/C=C/C(=O)[*:2])C(=O)NCC(=O)N[C@@H](Cc1ccccc1)C(=O)O].Q.[O=C([C@@H](N[*:1])C1CCCCC1)[*:2]].A.V.[am]}$$$$V2.0)	55%	39%
CC(C)[C@H](NC(=O)[C@@H](NC(=O)[C@@H](NC(=O)[C@H](Cc1ccccc1)NC(=O)/C=C/C(=O)N[C@@H](C)C(=O)NCC(=O)N[C@@H](Cc1ccccc1)C(=O)O)C1CCCCC1)C(C)C)C(N)=O (HELM PEPTIDE1{[C[C@H](NC(=O)/C=C/C(=O)[*:2])C(=O)NCC(=O)N[C@@H](Cc1ccccc1)C(=O)O].F.[O=C([C@@H](N[*:1])C1CCCCC1)[*:2]].V.V.[am]}$$$$V2.0)	45%	49%
CC(C)[C@H](NC(=O)[C@H](C)NC(=O)[C@@H](NC(=O)[C@H](Cc1ccccc1)NC(=O)/C=C/C(=O)N[C@@H](C)C(=O)NCC(=O)N[C@@H](Cc1ccccc1)C(=O)O)C1CCCCC1)C(N)=O (HELM PEPTIDE1{[C[C@H](NC(=O)/C=C/C(=O)[*:2])C(=O)NCC(=O)N[C@@H](Cc1ccccc1)C(=O)O].F.[O=C([C@@H](N[*:1])C1CCCCC1)[*:2]].A.V.[am]}$$$$V2.0)	29%	21%
CC(C)[C@H](NC(=O)[C@H](C)NC(=O)[C@H](Cc1ccccc1)NC(=O)[C@H](Cc1ccccc1)NC(=O)/C=C/C(=O)NCC(=O)NCC(=O)N[C@@H](Cc1ccccc1)C(=O)O)C(N)=O (HELM PEPTIDE1{[O=C(/C=C/C(=O)[*:2])NCC(=O)NCC(=O)N[C@@H](Cc1ccccc1)C(=O)O].F.F.A.V.[am]}$$$$V2.0)	43%	47%
CC(C)[C@H](NC(=O)[C@H](C)NC(=O)[C@@H](NC(=O)[C@H](CCC(N)=O)NC(=O)/C=C/C(=O)N[C@@H](C)C(=O)NCC(=O)N[C@@H](Cc1ccccc1)C(=O)O)c1ccccc1)C(N)=O (HELM PEPTIDE1{[C[C@H](NC(=O)/C=C/C(=O)[*:2])C(=O)NCC(=O)N[C@@H](Cc1ccccc1)C(=O)O].Q.[Phg].A.V.[am]}$$$$V2.0)	55%	12%
CC[C@H](C)[C@H](NC(=O)[C@H](CNC(C)=O)NC(=O)/C=C/C(=O)N[C@@H](C)C(=O)NCC(=O)N[C@@H](Cc1ccccc1)C(=O)O)C(=O)N[C@H](C(=O)N[C@H](C(N)=O)C(C)C)C(C)C (HELM PEPTIDE1{[C[C@H](NC(=O)/C=C/C(=O)[*:2])C(=O)NCC(=O)N[C@@H](Cc1ccccc1)C(=O)O].[O=C([C@H](CN[*:3])N[*:1])[*:2]].I.V.V.[am]}|PEPTIDE2{[ac]}$PEPTIDE1,PEPTIDE2,2:R3-1:R2$$$V2.0)	52%	49%
